In ChEMBL document CHEMBL1148224, “The synthesis and structure-activity relationships of 3-amino-4-benzylquinolin-2-ones; discovery of novel KCNQ2 channel openers” (Bioorg Med Chem Lett, 2004):

What was measured:
[1] = target: Potassium voltage-gated channel subfamily KQT member 2 (Mus musculus) (UniProt Q9Z351); test: Increased outward current at -40 mV mediated by mouse KCNQ2 channel expressed in Xenopus laevis oocytes at 20 uM; format: functional, cell-based; conditions: Oocyte
How it was run: (§1)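 Mouse KCNQ2 (mKCNQ2) currents recorded from Xenopus oocytes by two-electrode voltage clamp. Holding potential -90 mV, with about 5 s steps in +10 mV increments up to +40 mV. Records digitized at 5 kHz. Each compound applied at a single concentration (1, 5 or 20 µM) in at least 3 oocytes. Value is the mean percent change in current relative to the drug-free control (100%).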

[2] = target: Potassium voltage-gated channel subfamily KQT member 2 (Mus musculus) (UniProt Q9Z351); test: Increased outward current at -40 mV mediated by mouse KCNQ2 channel expressed in Xenopus laevis oocytes at 1 uM; format: functional, cell-based; conditions: Oocyte; how it was run: as §1
[3] = target: Potassium voltage-gated channel subfamily KQT member 2 (Mus musculus, UniProt Q9Z351); test: Increased outward current at -40 mV mediated by mouse KCNQ2 channel expressed in Xenopus laevis oocytes; format: functional, cell-based, Oocyte
[4] = target: Potassium voltage-gated channel subfamily KQT member 2 (Mus musculus) (UniProt Q9Z351); test: Increased outward current at -40 mV mediated by mouse KCNQ2 channel expressed in Xenopus laevis oocytes at 5 uM; Insoluble; format: functional, cell-based; conditions: Oocyte; how it was run: as §1
[5] = target: Potassium voltage-gated channel subfamily KQT member 2 (Mus musculus) (UniProt Q9Z351); test: Increased outward current at -40 mV mediated by mouse KCNQ2 channel expressed in Xenopus laevis oocytes at 20 uM; Insoluble; format: functional, cell-based; conditions: Oocyte; how it was run: as §1
[6] = target: Potassium voltage-gated channel subfamily KQT member 2 (Mus musculus) (UniProt Q9Z351); test: Increased outward current at -40 mV mediated by mouse KCNQ2 channel expressed in Xenopus laevis oocytes at 100 nM; format: functional, cell-based; conditions: Oocyte

Chain of Potassium voltage-gated channel subfamily KQT member 2 (Mus musculus) (Q9Z351 whole entry): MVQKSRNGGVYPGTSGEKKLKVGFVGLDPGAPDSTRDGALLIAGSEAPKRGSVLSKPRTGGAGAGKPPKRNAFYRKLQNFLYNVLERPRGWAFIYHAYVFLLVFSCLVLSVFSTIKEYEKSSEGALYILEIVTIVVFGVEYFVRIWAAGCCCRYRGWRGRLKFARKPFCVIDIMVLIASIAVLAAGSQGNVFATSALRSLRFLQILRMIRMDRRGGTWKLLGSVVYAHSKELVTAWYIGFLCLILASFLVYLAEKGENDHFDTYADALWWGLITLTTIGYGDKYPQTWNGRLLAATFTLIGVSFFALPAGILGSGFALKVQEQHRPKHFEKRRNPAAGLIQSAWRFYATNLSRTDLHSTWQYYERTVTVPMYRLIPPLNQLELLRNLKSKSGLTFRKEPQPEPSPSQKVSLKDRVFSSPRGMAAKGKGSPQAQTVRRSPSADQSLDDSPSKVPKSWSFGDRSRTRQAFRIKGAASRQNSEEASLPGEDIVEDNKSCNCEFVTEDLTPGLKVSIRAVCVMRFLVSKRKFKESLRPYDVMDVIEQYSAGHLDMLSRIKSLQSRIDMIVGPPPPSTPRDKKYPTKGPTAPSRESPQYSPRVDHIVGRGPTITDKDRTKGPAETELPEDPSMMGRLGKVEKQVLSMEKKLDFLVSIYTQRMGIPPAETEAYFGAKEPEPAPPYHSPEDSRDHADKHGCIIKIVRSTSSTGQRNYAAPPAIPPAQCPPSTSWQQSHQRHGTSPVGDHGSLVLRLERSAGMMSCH
Chain of Potassium voltage-gated channel subfamily KQT member 2 (Q9Z351 whole entry): as above

In the case of `Nc1c(O)nc2ccc(C(F)(F)F)cc2c1Cc1cc(Cl)ccc1O`, the Increase [1] is reported as 122%.

Work on `Nc1c(O)nc2ccccc2c1Cc1ccccc1` yielded an Increase [1] of 103%.

Compound `O=S(=O)(Nc1c(O)nc2cc(C(F)(F)F)ccc2c1Cc1ccccc1)C(F)(F)F` has an Increase [1] of 223%.

`O=S(=O)(Nc1c(O)nc2cc(C(F)(F)F)ccc2c1Cc1cc(Cl)ccc1O)C(F)(F)F` gave an Increase [2] of 190% and an Increase [1] of 271%.

`COc1ccccc1Cc1c(NS(=O)(=O)C(F)(F)F)c(O)nc2cc(C(F)(F)F)ccc12` was tested, and the Increase [1] was 254%.

Compound `COc1ccc(Cl)cc1Cc1c(NS(=O)(=O)C(F)(F)F)c(O)nc2ccc(C(F)(F)F)cc12` has an Increase [1] of 231%.

With `O=c1[nH]c2ccc(C(F)(F)F)cc2c(Cc2cc(Cl)ccc2O)c1NS(=O)(=O)C(F)(F)F` the EC50 [3] was 663 nM.

In the case of `Nc1c(O)nc2cc(C(F)(F)F)ccc2c1Cc1cc(Cl)ccc1O`, the Increase [4] is reported as “Insoluble”, the Increase [2] is reported as 89% and the Increase [5] is reported as “Insoluble”.

In the case of `O=S(=O)(Nc1c(O)nc2ccc(C(F)(F)F)cc2c1Cc1cc(Cl)ccc1O)C(F)(F)F`, the Increase [2] is reported as 217%, the Increase [6] is reported as 143% and the Increase [1] is reported as 284%.

For `O=S(=O)(Nc1c(O)nc2ccccc2c1Cc1ccccc1)C(F)(F)F`, the Increase [1] was 131%.

`O=S(=O)(Nc1c(O)nc2cc(C(F)(F)F)ccc2c1Cc1ccccc1O)C(F)(F)F` gave an Increase [1] of 277%.

In the case of `CCOC(=O)Nc1ccc(NCc2ccc(F)cc2)cc1N`, the Increase [1] is reported as 269%.

With `O=S(=O)(Nc1c(O)nc2cc(C(F)(F)F)ccc2c1Cc1cccc(Cl)c1)C(F)(F)F` the Increase [1] was 220%.
